Test results published in ChEMBL document CHEMBL1154468, “Synthesis and evaluation of fluoroquinolone derivatives as substrate-based inhibitors of bacterial efflux pumps” (2008).
Values after ≈ are worked out from the molar mass of the structure shown. Active and inactive are the calls of the source. The rule behind the calls is not given here.

Tests used:
Staphylococcus aureus [1] = test: Inhibition of MepA efflux pump in Staphylococcus aureus […] assessed as reduction of ethidium bromide efflux for 5 mins
Escherichia coli [2] = test: Antibacterial activity against Escherichia coli AG100 by broth microdilution technique; format: functional
Summary of the method: (§1)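 MIC determined against E. coli AG102, an acrAB overexpresser, alongside its susceptible parental control AG100.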

Staphylococcus aureus [3] = test: Antibacterial activity against Staphylococcus aureus K1758-P by broth microdilution technique; format: functional
Summary of the method: (§2)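 S. aureus K1758-P is the susceptible control for K1758-A, a K1758-background strain carrying a constructed plasmid for mepA overexpression. MIC was determined on both.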

Staphylococcus aureus [4] = test: Antibacterial activity against Staphylococcus aureus K2361 overexpressing norA by broth microdilution technique; format: functional
Summary of the method: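 MIC assessed on norA-overexpressing S. aureus K2361, paired with K1902 as its susceptible control.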

Pseudomonas aeruginosa [5] = test: Antibacterial activity against Pseudomonas aeruginosa PAO1 by broth microdilution technique; format: functional
Summary of the method: (§3)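 MIC tested on P. aeruginosa PAO1, the susceptible control, and on its derivatives OCR1 (mexAB overexpresser) and K1536 (mexCD overexpresser).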

Pseudomonas aeruginosa [6] = test: Antibacterial activity against Pseudomonas aeruginosa K1536 overexpressing mexCD by broth microdilution technique; format: functional; summary of the method: as §3
Staphylococcus aureus [7] = test: Antibacterial activity against Staphylococcus aureus K1758-A overexpressing mepA by broth microdilution technique; format: functional; summary of the method: as §2
Pseudomonas aeruginosa [8] = test: Antibacterial activity against Pseudomonas aeruginosa OCR1 overexpressing mexAB by broth microdilution technique; format: functional; summary of the method: as §3
Escherichia coli [9] = test: Antibacterial activity against Escherichia coli AG102 overexpressing acrAB by broth microdilution technique; format: functional; summary of the method: as §1
Staphylococcus aureus [10] = test: Antibacterial activity against ciprofloxacin-resistant Staphylococcus aureus at > 100 ug/ml by broth microdilution technique; format: functional, organism-based
[11] = target: T1, Quinolone resistance protein NorA (Staphylococcus aureus) (UniProt P0A0J7); test: Inhibition of NorA efflux pump in Staphylococcus aureus K2361 assessed as reduction of ethidium bromide efflux for 5 mins
T1 sequence (whole entry): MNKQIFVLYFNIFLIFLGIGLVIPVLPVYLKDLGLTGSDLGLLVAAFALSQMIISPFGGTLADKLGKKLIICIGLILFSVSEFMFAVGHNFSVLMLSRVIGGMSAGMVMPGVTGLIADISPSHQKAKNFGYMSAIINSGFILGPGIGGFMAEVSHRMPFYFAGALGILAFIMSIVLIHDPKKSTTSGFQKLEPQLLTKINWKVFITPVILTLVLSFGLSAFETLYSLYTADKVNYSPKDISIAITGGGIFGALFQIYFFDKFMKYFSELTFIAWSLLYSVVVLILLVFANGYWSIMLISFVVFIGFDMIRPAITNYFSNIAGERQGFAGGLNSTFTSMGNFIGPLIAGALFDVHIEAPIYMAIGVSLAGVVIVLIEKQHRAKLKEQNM

Staphylococcus aureus [12] = test: Antibacterial activity against Staphylococcus aureus K1902 by broth microdilution technique; format: functional
[13] = target: T1, Quinolone resistance protein NorA (Staphylococcus aureus); test: Inhibition of NorA efflux pump in Staphylococcus aureus K2361 assessed as reduction of ethidium bromide efflux at 0.5 uM […]
[14] = target: T1, Quinolone resistance protein NorA (Staphylococcus aureus); conditions: 30 uM
Staphylococcus aureus [15] = test: Inhibition of MepA efflux pump in Staphylococcus aureus K2361 assessed as reduction of ethidium bromide efflux at 30 uM for 5 mins; conditions: in the assay text read “K1758-A” for “K2361”
[16] = target: T1, Quinolone resistance protein NorA (Staphylococcus aureus); test: Inhibition of NorA efflux pump in Staphylococcus aureus K2361 assessed as reduction of ethidium bromide efflux at 2 uM for 5 mins
Staphylococcus aureus [17] = test: Inhibition of MepA efflux pump in Staphylococcus aureus K2361 assessed as reduction of ethidium bromide efflux at 10 uM for 5 mins; conditions: in the assay text read “K1758-A” for “K2361”
[18] = target: T1, Quinolone resistance protein NorA (Staphylococcus aureus); test: Inhibition of NorA efflux pump in Staphylococcus aureus K2361 assessed as reduction of ethidium bromide efflux at 10 uM for 5 mins
Staphylococcus aureus [19] = test: Inhibition of MepA efflux pump in Staphylococcus aureus K2361 assessed as reduction of ethidium bromide efflux at 2 uM for 5 mins; conditions: in the assay text read “K1758-A” for “K2361”
Staphylococcus aureus [20] = test: Inhibition of MepA efflux pump in Staphylococcus aureus K2361 assessed as reduction of ethidium bromide efflux at 0.5 uM […]; conditions: in the assay text read “K1758-A” for “K2361”

Question: Which results are given for O=C(Nc1ccccc1)Nc1ccc(CN2CCN(c3cc4c(cc3F)c(=O)c(C(=O)O)cn4C3CC3)CC2)cc1?
Answer: Activity (Staphylococcus aureus [1]): inactive; MIC (Escherichia coli [2]): 5 µg/mL (≈ 9 µM); MIC (Staphylococcus aureus [3]): 0.63 µg/mL (≈ 1.13 µM); MIC (Staphylococcus aureus [4]): 1.25 µg/mL (≈ 2.25 µM); MIC (Pseudomonas aeruginosa [5]): 50 µg/mL (≈ 90 µM); MIC (Pseudomonas aeruginosa [6]): 50 µg/mL (≈ 90 µM); MIC (Staphylococcus aureus [7]): 0.63 µg/mL (≈ 1.13 µM); MIC (Pseudomonas aeruginosa [8]): 50 µg/mL (≈ 90 µM); MIC (Escherichia coli [9]): 10 µg/mL (≈ 18 µM); Activity (Staphylococcus aureus [10]): inactive; Activity [11]: inactive; MIC (Staphylococcus aureus [12]): 0.31 µg/mL (≈ 0.558 µM)

Question: What does the source list for NCCC[C@H](N)C(=O)N[C@@H](Cc1ccccc1)C(=O)N1CCN(c2cc3c(cc2F)c(=O)c(C(=O)O)cn3C2CC2)CC1?
Answer: MIC (Escherichia coli [2]): 10 µg/mL (≈ 16.9 µM); MIC (Staphylococcus aureus [3]): > 10 µg/mL; MIC (Pseudomonas aeruginosa [5]): 50 µg/mL (≈ 84.4 µM); MIC (Pseudomonas aeruginosa [6]): 50 µg/mL (≈ 84.4 µM); MIC (Pseudomonas aeruginosa [8]): 50 µg/mL (≈ 84.4 µM); MIC (Escherichia coli [9]): 10 µg/mL (≈ 16.9 µM); MIC (Staphylococcus aureus [12]): > 10 µg/mL

Question: With CC1COc2c(N3CCN(C)CC3)c(F)cc3c(=O)c(C(=O)O)cn1c23 (stereo not given) [OFLOXACIN] as the compound, how does the MIC (Escherichia coli [2]) read?
Answer: Its MIC is 0.08 µg/mL (≈ 0.221 µM).

Question: What about the MIC (Staphylococcus aureus [3]) of the same compound?
Answer: Its MIC is 0.63 µg/mL (≈ 1.74 µM).

Question: And the MIC (Staphylococcus aureus [4])?
Answer: Its MIC is 2.5 µg/mL (≈ 6.92 µM).

Question: And the MIC (Pseudomonas aeruginosa [5])?
Answer: The MIC was 1.25 µg/mL (≈ 3.46 µM).

Question: What about the MIC (Pseudomonas aeruginosa [6]) of the same compound?
Answer: The MIC was 6.25 µg/mL (≈ 17.3 µM).

Question: What about the MIC (Staphylococcus aureus [7]) of the same compound?
Answer: Its MIC is 1.25 µg/mL (≈ 3.46 µM).

Question: What about the MIC (Pseudomonas aeruginosa [8]) of the same compound?
Answer: Its MIC is 6.25 µg/mL (≈ 17.3 µM).

Question: What about the MIC (Escherichia coli [9]) of the same compound?
Answer: Its MIC is 0.16 µg/mL (≈ 0.443 µM).

Question: What about the MIC (Staphylococcus aureus [12]) of the same compound?
Answer: Its MIC is 0.63 µg/mL (≈ 1.74 µM).

Question: How did the inhibition [13] turn out when NCc1ccc(NC(=O)Nc2ccccc2)cc1 was run?
Answer: Its inhibition is 20%.

Question: With O=C(Nc1ccccc1)Nc1ccccc1 as the compound, how does the inhibition [13] read?
Answer: Its inhibition is 20%.

Question: Which MIC (Escherichia coli [2]) does the source give for NCCC[C@@H](NC(=O)[C@@H](N)Cc1ccccc1)C(=O)N1CCN(c2cc3c(cc2F)c(=O)c(C(=O)O)cn3C2CC2)CC1 here?
Answer: Its MIC is 10 µg/mL (≈ 16.9 µM).

Question: What about the MIC (Staphylococcus aureus [3]) of the same compound?
Answer: Its MIC is 10 µg/mL (≈ 16.9 µM).

Question: And the MIC (Staphylococcus aureus [4])?
Answer: The MIC was over 10 µg/mL.

Question: And the MIC (Pseudomonas aeruginosa [5])?
Answer: The MIC was 50 µg/mL (≈ 84.4 µM).

Question: And the MIC (Pseudomonas aeruginosa [6])?
Answer: Its MIC is 50 µg/mL (≈ 84.4 µM).

Question: What about the MIC (Staphylococcus aureus [7]) of the same compound?
Answer: The MIC was over 10 µg/mL.

Question: And the MIC (Pseudomonas aeruginosa [8])?
Answer: The MIC was 50 µg/mL (≈ 84.4 µM).

Question: What about the MIC (Escherichia coli [9]) of the same compound?
Answer: The MIC was 10 µg/mL (≈ 16.9 µM).

Question: What about the MIC (Staphylococcus aureus [12]) of the same compound?
Answer: The MIC was 10 µg/mL (≈ 16.9 µM).

Question: For O=C(O)c1cn(C2CC2)c2cc(N3CCNCC3)c(F)cc2c1=O [CIPROFLOXACIN], which MIC (Escherichia coli [2]) is on record?
Answer: The MIC was at most 0.019 µg/mL.

Question: What about the MIC (Staphylococcus aureus [3]) of the same compound?
Answer: Its MIC is 0.16 µg/mL (≈ 0.483 µM).

Question: And the MIC (Staphylococcus aureus [4])?
Answer: Its MIC is 2.5 µg/mL (≈ 7.54 µM).

Question: And the MIC (Pseudomonas aeruginosa [5])?
Answer: The MIC was 0.16 µg/mL (≈ 0.483 µM).

Question: What about the MIC (Pseudomonas aeruginosa [6]) of the same compound?
Answer: Its MIC is 0.78 µg/mL (≈ 2.35 µM).

Question: And the MIC (Staphylococcus aureus [7])?
Answer: Its MIC is 0.63 µg/mL (≈ 1.9 µM).

Question: And the MIC (Pseudomonas aeruginosa [8])?
Answer: The MIC was 0.78 µg/mL (≈ 2.35 µM).

Question: And the MIC (Escherichia coli [9])?
Answer: The MIC was 0.04 µg/mL (≈ 0.121 µM).

Question: And the MIC (Staphylococcus aureus [12])?
Answer: The MIC was 0.16 µg/mL (≈ 0.483 µM).

Question: With COC(=O)[C@H]1[C@H]2C[C@@H]3c4[nH]c5cc(OC)ccc5c4CCN3C[C@H]2C[C@@H](OC(=O)c2cc(OC)c(OC)c(OC)c2)[C@@H]1OC as the compound, how does the inhibition [14] read?
Answer: The inhibition was 81%.

Question: And the inhibition (Staphylococcus aureus [15])?
Answer: Its inhibition is 32%.

Question: Which results are given for CC1COc2c(NCc3ccc(NC(=O)Nc4ccccc4)cc3)c(F)cc3c(=O)c(C(=O)O)cn1c23 (stereo not given)?
Answer: MIC (Escherichia coli [2]): 10 µg/mL (≈ 19.9 µM); MIC (Staphylococcus aureus [3]): > 100 µg/mL; MIC (Staphylococcus aureus [4]): 100 µg/mL (≈ 199 µM); MIC (Pseudomonas aeruginosa [5]): 50 µg/mL (≈ 99.5 µM); inhibition [16]: 85.6%; MIC (Pseudomonas aeruginosa [6]): 100 µg/mL (≈ 199 µM); inhibition (Staphylococcus aureus [17]): 84.1%; MIC (Pseudomonas aeruginosa [8]): 50 µg/mL (≈ 99.5 µM); MIC (Escherichia coli [9]): 10 µg/mL (≈ 19.9 µM); inhibition [18]: 96.4%; inhibition (Staphylococcus aureus [19]): 65.9%; MIC (Staphylococcus aureus [12]): > 100 µg/mL; inhibition [13]: 73.6%; inhibition (Staphylococcus aureus [20]): 53.4%

Question: How did the inhibition [13] turn out when NCc1ccc(NC(=O)Nc2ccc(Cl)cc2)cc1 was run?
Answer: The inhibition was 20%.
